Assay results published in ChEMBL document CHEMBL1142952, “Design, synthesis, and activity of 2-imidazol-1-ylpyrimidine derived inducible nitric oxide synthase dimerization inhibitors” (J Med Chem, 2007).
The source made the active and inactive calls. No rule for the calls is given here.

Experiments:
[1] = target: Nitric oxide synthase, inducible (Homo sapiens, UniProt P35228); experiment: Inhibition of cytokine-induced iNOS expressed in human A172 cells assessed as inhibition of NO formation; type: cell-based, A 172
BSC-1 [2] = experiment: Selectivity ratio, IC50 for bcNOS/IC50 for iNOS using vaccinia virus-induced system in BSC1 cells; type: cell-based; settings: Homo sapiens
In short: (§1)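 For each compound, the IC50 against bcNOS (b/i) or ecNOS (e/i) is divided by the iNOS IC50 from the same BSC-1 vaccinia system.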

BSC-1 [3] = experiment: Selectivity ratio, IC50 for ecNOS/IC50 for iNOS using vaccinia virus-induced system in BSC1 cells; type: cell-based; settings: Homo sapiens; in short: as §1
[4] = Inhibition of vaccinia virus system-induced human NOS expressed in BSC1 cells; type: cell-based; settings: bsc-1
[5] = target: Nitric oxide synthase, inducible (Rattus norvegicus) (UniProt Q06518); experiment: Activity against rat cerebellum iNOS upto 1 uM
Sequence of Nitric oxide synthase, inducible (Rattus norvegicus) (Q06518 whole entry): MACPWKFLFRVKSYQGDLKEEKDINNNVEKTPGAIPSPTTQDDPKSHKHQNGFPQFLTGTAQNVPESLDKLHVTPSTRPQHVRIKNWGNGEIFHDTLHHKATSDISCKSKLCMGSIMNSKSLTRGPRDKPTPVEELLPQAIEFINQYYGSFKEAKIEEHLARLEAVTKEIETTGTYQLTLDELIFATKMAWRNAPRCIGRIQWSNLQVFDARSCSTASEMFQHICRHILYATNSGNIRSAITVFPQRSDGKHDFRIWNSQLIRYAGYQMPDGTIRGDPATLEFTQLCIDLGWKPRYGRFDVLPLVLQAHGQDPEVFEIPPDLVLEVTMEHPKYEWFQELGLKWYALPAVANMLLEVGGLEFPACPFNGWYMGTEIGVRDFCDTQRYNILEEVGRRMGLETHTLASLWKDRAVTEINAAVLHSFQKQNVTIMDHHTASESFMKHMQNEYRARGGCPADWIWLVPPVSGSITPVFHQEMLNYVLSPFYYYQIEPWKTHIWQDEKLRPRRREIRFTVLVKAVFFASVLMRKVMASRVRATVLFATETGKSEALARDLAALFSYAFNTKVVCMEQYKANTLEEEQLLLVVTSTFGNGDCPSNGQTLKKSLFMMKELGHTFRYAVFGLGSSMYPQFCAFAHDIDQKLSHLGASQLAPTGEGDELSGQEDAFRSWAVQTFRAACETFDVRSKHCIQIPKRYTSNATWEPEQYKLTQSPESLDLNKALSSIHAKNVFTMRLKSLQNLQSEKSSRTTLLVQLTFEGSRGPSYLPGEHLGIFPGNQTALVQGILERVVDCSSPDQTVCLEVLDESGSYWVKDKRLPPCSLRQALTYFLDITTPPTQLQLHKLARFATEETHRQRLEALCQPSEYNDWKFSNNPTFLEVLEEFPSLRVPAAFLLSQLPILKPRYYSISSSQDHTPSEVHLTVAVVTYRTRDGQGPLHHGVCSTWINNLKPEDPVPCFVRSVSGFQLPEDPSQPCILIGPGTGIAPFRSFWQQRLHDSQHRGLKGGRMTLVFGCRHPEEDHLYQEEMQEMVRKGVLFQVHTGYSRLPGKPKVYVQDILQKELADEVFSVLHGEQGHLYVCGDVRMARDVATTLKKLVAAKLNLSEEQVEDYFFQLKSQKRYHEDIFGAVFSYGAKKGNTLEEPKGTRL

Sequence of Nitric oxide synthase, inducible (P35228 whole entry): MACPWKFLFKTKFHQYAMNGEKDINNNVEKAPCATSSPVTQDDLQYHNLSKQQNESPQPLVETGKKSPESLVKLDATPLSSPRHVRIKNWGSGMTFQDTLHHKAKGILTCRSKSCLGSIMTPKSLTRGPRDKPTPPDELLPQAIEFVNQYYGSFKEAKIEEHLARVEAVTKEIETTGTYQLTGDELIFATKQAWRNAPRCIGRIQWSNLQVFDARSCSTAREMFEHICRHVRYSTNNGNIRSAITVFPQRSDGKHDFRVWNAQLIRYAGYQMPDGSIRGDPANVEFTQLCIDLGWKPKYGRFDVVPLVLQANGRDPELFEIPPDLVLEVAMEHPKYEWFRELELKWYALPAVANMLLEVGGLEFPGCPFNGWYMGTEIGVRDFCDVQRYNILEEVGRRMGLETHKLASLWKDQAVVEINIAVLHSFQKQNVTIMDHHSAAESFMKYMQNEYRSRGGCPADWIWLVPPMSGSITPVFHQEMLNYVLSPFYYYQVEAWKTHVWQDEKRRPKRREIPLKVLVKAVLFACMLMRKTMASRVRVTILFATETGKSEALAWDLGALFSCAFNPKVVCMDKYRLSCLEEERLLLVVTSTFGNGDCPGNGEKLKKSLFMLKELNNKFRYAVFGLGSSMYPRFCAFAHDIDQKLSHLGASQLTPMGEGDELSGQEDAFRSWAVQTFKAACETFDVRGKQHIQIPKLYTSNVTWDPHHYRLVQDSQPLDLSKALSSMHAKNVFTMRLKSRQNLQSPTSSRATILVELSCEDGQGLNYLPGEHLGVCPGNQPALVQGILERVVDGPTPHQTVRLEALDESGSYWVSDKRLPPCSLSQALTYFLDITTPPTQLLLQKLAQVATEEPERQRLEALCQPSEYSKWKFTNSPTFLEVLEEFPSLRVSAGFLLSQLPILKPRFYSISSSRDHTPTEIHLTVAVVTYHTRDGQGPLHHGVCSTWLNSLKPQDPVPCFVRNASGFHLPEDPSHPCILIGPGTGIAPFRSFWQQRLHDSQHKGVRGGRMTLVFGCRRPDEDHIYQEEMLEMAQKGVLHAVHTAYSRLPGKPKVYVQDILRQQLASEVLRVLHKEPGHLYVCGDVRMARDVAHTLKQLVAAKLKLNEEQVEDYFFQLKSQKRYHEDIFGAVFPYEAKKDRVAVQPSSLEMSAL

| Structure (SMILES) | IC50 [1] [µM] | Ratio IC50 (BSC-1 [2]) | Ratio IC50 (BSC-1 [3]) | IC50 [4] [µM] | Activity [5] |
| --- | --- | --- | --- | --- | --- |
| CN(C)c1ccc(CNC(=O)CC2CCCCN2c2ccnc(-n3ccnc3)n2)cc1 (stereo not given) | 0.066 | 29 | 86 | 0.245 | inactive |
| CC(=O)N1CCN(c2ccnc(-n3ccnc3)n2)C(CC(=O)NCc2ccc3c(c2)OCO3)C1 (stereo not given) | 0.001 | 3 | > 10 | 0.32 | inactive |
| O=C(CC1CCCCN1c1cc(-n2ccnc2)nc(-n2ccnc2)n1)NCc1ccc2c(c1)OCO2 (stereo not given) | 0.035 | 13 | 130 | 0.515 | inactive |
| O=C(CC1CCCCN1c1cc(C(F)(F)F)nc(-n2ccnc2)n1)NCc1ccc2c(c1)OCO2 (stereo not given) | 0.18 | > 31 | > 310 | 0.32 | inactive |
| NS(=O)(=O)c1ccc(CNC(=O)CC2CCCCN2c2ccnc(-n3ccnc3)n2)cc1 (stereo not given) |  |  |  | > 0.33 | inactive |
| O=C(CC1CN(C(=O)NCc2ccccc2)CCN1c1ccnc(-n2ccnc2)n1)NCc1ccc2c(c1)OCO2 (stereo not given) | 0.00096 | 4 | 490 | 0.072 | inactive |
| COc1ccc(CCNC(=O)CC2CCCCN2c2ccnc(-n3ccnc3)n2)cc1 (stereo not given) | 0.0035 | 8 | > 1000 | 0.042 | inactive |
| O=C(CC1CCCCN1c1ccnc(-n2ccnc2)n1)NCc1ccc(F)cc1 (stereo not given) | 0.003 | 5 | 490 | 0.21 | inactive |
| O=C(CC1CCCCN1c1ccnc(-n2ccnc2)n1)Nc1ccc2c(c1)OCO2 (stereo not given) | > 0.1 |  |  |  | inactive |
| Cc1cc(N2CCN(C(=O)C(C)C)[C@@H](CC(=O)NCc3ccc4c(c3)OCO4)C2)nc(-n2ccnc2)n1 | 0.3 |  |  | > 1 | inactive |
| CS(=O)(=O)c1ccc(CNC(=O)CC2CCCCN2c2ccnc(-n3ccnc3)n2)cc1 (stereo not given) |  |  |  | 0.94 | inactive |
| O=C(CC1CN(Cc2cccc3ccccc23)CCN1c1ccnc(-n2ccnc2)n1)NCc1ccc2c(c1)OCO2 (stereo not given) | 0.069 | 7 | 40 | 0.12 | inactive |
| Cc1cc(N2CCNC(CC(=O)NCc3ccc4c(c3)OCO4)C2)nc(-n2ccnc2)n1 (stereo not given) | 0.1 |  |  | > 1 | inactive |
| Cc1cc(N2CCN(S(C)(=O)=O)C(CC(=O)NCc3ccc4c(c3)OCO4)C2)nc(-n2ccnc2)n1 (stereo not given) | 0.012 |  |  | > 1 | inactive |
| O=C(CC1CNCCN1c1ccnc(-n2ccnc2)n1)NCc1ccc2c(c1)OCO2 (stereo not given) | 0.00055 | 7 | 1200 | 0.07 | inactive |
| O=C(CC1CCCCN1c1ccnc(-n2ccnc2)n1)NCc1ccc(C(F)(F)F)cc1 (stereo not given) | 0.15 | 3 | 70 | 0.26 | inactive |
| COc1ccccc1CNC(=O)CC1CCCCN1c1ccnc(-n2ccnc2)n1 (stereo not given) |  |  |  | 0.5 | inactive |
| N#Cc1ccc(CNC(=O)CC2CCCCN2c2ccnc(-n3ccnc3)n2)cc1 (stereo not given) |  |  |  | > 1 | inactive |
| CC(=O)N1CCN(c2cc(C)nc(-n3ccnc3)n2)CC1CC(=O)NCc1ccc2c(c1)OCO2 (stereo not given) | 0.0085 | > 32 | > 320 | 0.34 | inactive |
| O=C(CC1CCCCN1c1ccnc(-n2ccnc2)n1)NCc1ccco1 (stereo not given) | 0.063 | 13 | 140 | 0.26 | inactive |
| CN1CCN(c2ccnc(-n3ccnc3)n2)C(CC(=O)NCc2ccc3c(c2)OCO3)C1 (stereo not given) | 0.00048 | 2 | 1300 | 0.011 | inactive |
| Cc1cc(N2CCN(C)C(CC(=O)NCc3ccc4c(c3)OCO4)C2)nc(-n2ccnc2)n1 (stereo not given) | 0.012 | 72 | > 350 | 0.34 | inactive |
| Cc1cc(N2CCC[C@H]2C(=O)NCCc2ccc3c(c2)OCO3)nc(-n2ccnc2)n1 | 6.4 |  |  |  | inactive |
| O=C(CC1CCCCN1c1cc(Cl)nc(-n2ccnc2)n1)NCc1ccc2c(c1)OCO2 (stereo not given) | 0.00049 | 5 | 1100 | 0.009 | inactive |
| O=C(CC1CCCCN1c1ccnc(-n2ccnc2)n1)NCc1ccc(OC(F)(F)F)cc1 (stereo not given) | 0.019 | 5 | 220 | 0.14 | inactive |
| Cc1ccc(CNC(=O)CC2CCCCN2c2ccnc(-n3ccnc3)n2)cc1 (stereo not given) |  |  |  | 0.274 | inactive |
| O=C(CC1CN(C(=O)COCc2ccccc2)CCN1c1ccnc(-n2ccnc2)n1)NCc1ccc2c(c1)OCO2 (stereo not given) | 0.0005 | 11 | 1220 | 0.028 | inactive |

| Structure (SMILES) | IC50 [1] [µM] | Ratio IC50 (BSC-1 [2]) | Ratio IC50 (BSC-1 [3]) | IC50 [4] [µM] | Activity [5] |
| --- | --- | --- | --- | --- | --- |
| Cc1cc(N2CCCCC2CC(=O)NCc2ccc3c(c2)OCO3)nc(-n2ccnc2)n1 (stereo not given) | 0.0041 | 5 | 1200 | 0.016 | inactive |
| COC(=O)N1CCN(c2ccnc(-n3ccnc3)n2)[C@H](CC(=O)NCc2ccc3c(c2)OCO3)C1 | 0.034 |  |  | > 1 | inactive |
| COC(=O)N1CCN(c2cc(C)nc(-n3ccnc3)n2)CC1CC(=O)NCc1ccc2c(c1)OCO2 (stereo not given) | 0.0054 | 50 | > 200 | 0.42 | inactive |
| CC(C)OC(=O)N1CCN(c2ccnc(-n3ccnc3)n2)C(CC(=O)NCc2ccc3c(c2)OCO3)C1 (stereo not given) | 0.001 | 4 | 800 | 0.024 | inactive |
| O=C(CC1CCCCN1c1ccnc(-n2ccnc2)n1)NC(c1ccccc1)c1ccccc1 (stereo not given) |  |  |  |  | inactive |
| CN(C)c1cccc2c(S(=O)(=O)N3CCN(c4ccnc(-n5ccnc5)n4)C(CC(=O)NCc4ccc5c(c4)OCO5)C3)cccc12 (stereo not given) | 0.0011 |  |  |  | inactive |
| COc1ccc(NC(=O)CC2CCCCN2c2ccnc(-n3ccnc3)n2)cc1OC (stereo not given) |  |  |  | 1.8 | inactive |
| O=C(CC1CN(S(=O)(=O)c2ccccc2)CCN1c1ccnc(-n2ccnc2)n1)NCc1ccc2c(c1)OCO2 (stereo not given) | 0.0027 | 9 | 1100 | 0.034 | inactive |
| CNC(=O)N1CCN(c2ccnc(-n3ccnc3)n2)C(CC(=O)NCc2ccc3c(c2)OCO3)C1 (stereo not given) | 0.001 | 4 | > 250 | 0.45 | inactive |
| CS(=O)(=O)N1CCN(c2ccnc(-n3ccnc3)n2)C(CC(=O)NCc2ccc3c(c2)OCO3)C1 (stereo not given) | 0.0007 | 12 | > 1000 | 0.074 | inactive |
| CC(C)CCN1CCN(c2ccnc(-n3ccnc3)n2)C(CC(=O)NCc2ccc3c(c2)OCO3)C1 (stereo not given) | 0.001 | 6 | 1000 | 0.01 | inactive |
| O=C(CC1CN(C(=O)Oc2ccccc2)CCN1c1ccnc(-n2ccnc2)n1)NCc1ccc2c(c1)OCO2 (stereo not given) | 0.0014 | 5 | 700 | 0.016 | inactive |
| O=C(CC1CCCCN1c1ccnc(-n2ccnc2)n1)NCc1ccc(Cl)cc1 (stereo not given) |  |  |  | 0.16 | inactive |
| O=C(CC1CCCCN1c1ccnc(-n2ccnc2)n1)NCc1ccccn1 (stereo not given) |  |  |  |  | inactive |
| O=C(CC1CN(C(=O)OCc2ccccc2)CCN1c1ccnc(-n2ccnc2)n1)NCc1ccc2c(c1)OCO2 (stereo not given) | 0.0008 | 7 | 660 | 0.018 | inactive |
| Cc1cc(N2CCN(Cc3ccccc3)C(CC(=O)NCc3ccc4c(c3)OCO4)C2)nc(-n2ccnc2)n1 (stereo not given) | 0.025 | 130 | 350 | 0.16 | inactive |
| COc1ccc(CNC(=O)CC2CCCCN2c2ccnc(-n3ccnc3)n2)cc1 (stereo not given) |  |  |  | 0.023 | inactive |
| CN(Cc1ccccc1)C(=O)CC1CCCCN1c1ccnc(-n2ccnc2)n1 (stereo not given) |  |  |  |  | inactive |
| O=C(CC1COCCN1c1ccnc(-n2ccnc2)n1)NCc1ccc2c(c1)OCO2 (stereo not given) | 0.0005 |  |  |  | inactive |
| COc1ccc(CNC(=O)CC2CCCCN2c2ccnc(-n3ccnc3)n2)cc1OC (stereo not given) |  |  |  | 0.11 | inactive |
| O=C(CC1CCCCCN1c1ccnc(-n2ccnc2)n1)NCc1ccc2c(c1)OCO2 (stereo not given) | 0.002 |  |  |  | inactive |
| O=C(CC1CCCCN1c1ccnc(-n2ccnc2)n1)NCc1ccccc1 (stereo not given) |  |  |  | 0.44 | inactive |
| Nc1ccc(CNC(=O)CC2CCCCN2c2ccnc(-n3ccnc3)n2)cc1 (stereo not given) |  |  |  | 0.85 | inactive |
| CNC(=O)CC1CCCCN1c1ccnc(-n2ccnc2)n1 (stereo not given) | > 0.1 |  |  |  | inactive |
| COc1cc(CNC(=O)CC2CCCCN2c2ccnc(-n3ccnc3)n2)cc(OC)c1OC (stereo not given) | > 0.1 |  |  |  | inactive |
| O=C(CC1CCCCN1c1cccc(-n2ccnc2)c1)NCc1ccc2c(c1)OCO2 (stereo not given) | 0.077 |  |  |  | inactive |
| CS(=O)(=O)Nc1ccc(CNC(=O)CC2CCCCN2c2ccnc(-n3ccnc3)n2)cc1 (stereo not given) |  |  |  | > 1 | inactive |
